Experimental data reported in ChEMBL document CHEMBL3232953, “Synthesis, characterization and anti-proliferative activity of heterocyclic hypervalent organoantimony compounds” (Eur J Med Chem, 2014).

Tests used:
[1] = tested on: A549; assay: Antiproliferative activity against human A549 cells after 48 hrs by CCK-8 assay; type: functional, cell-based; settings: A549, 48 h
Method in brief: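 A549 cells in RPMI1640 with 10% newborn calf serum and 1% penicillin-streptomycin at 37 °C, 5% CO2. Seeded 5 × 10³ cells/well, compounds added after 12 h from DMSO stocks diluted in medium (final DMSO < 0.1% v/v). After 48 h, CCK-8 added for 2 h and OD read at 490 nm. IC50 by Probit regression of inhibition ratio against concentration. At least three experiments.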

[2] = tested on: A549; assay: Antiproliferative activity against human A549 cells at 30 uM after 24 to 72 hrs by CCK-8 assay; type: functional
Method in brief: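 Time course in A549 cells seeded 5 × 10³ cells/well. Compounds tested at 1, 3, 10 and 30 […] for the periods shown, with final DMSO < 0.1%. Viability by CCK-8 (2 h, OD 490 nm). Mean ± S.D. of three experiments done in triplicate, one-way ANOVA against 24 h and 48 h.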

SMILES: CC(C)(C)N(Cc1ccccc1Br)Cc1ccccc1Br
- IC50 [1]: > 30 µM

SMILES: Brc1ccccc1CN(Cc1ccccc1Br)C1CCCCC1
- inhibition at 30 µM [2]: 9.39%
- IC50 [1]: > 30 µM

SMILES: Brc1ccccc1CN(Cc1ccccc1Br)c1ccccc1
- IC50 [1]: > 30 µM
